# High-throughput results deposited in PubChem BioAssay by Broad Institute.
# Only some compounds are listed: those with a hit (about 2.1% of all), similar ones and a draw of the others.
# DENV2 CPE = protects cells from dengue virus 2 cytopathic effect; DENV2-infected cells, cytopathic effect rescue, plate reader; CPE inhibition, % at 9.99 µM; 350,000 compounds, 1.7% hits; AID 651640; in the data active means CPE inhibition above about 20%, passing the limit was not always enough; tested in BHK-21 cells;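 further: 0% = median of neutral control wells and 100% = median of positive control wells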
# Xi reactivation = activators of X-chromosome reactivation in mouse fibroblasts. XiGFP mouse fibroblasts, % GFP-positive cells imaging, 3 d; cells co-treated with 5-aza-dC sensitizer; scaled so ellipticine positive control = 100%. 360,000 compounds, 0.055% hits. activation, % at 7.58 µM;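 active means mean normalized replicate activation at least 10% and every replicate at or above 10%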;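 further: 0% = median of on-plate neutral control wells and 100% = ellipticine 6 µM median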
#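 System: SV40-immortalized XiGFP fibroblast cells, line 68-5-11 / Incubation: 3-day compound exposure, then 15 min fixation at room temperature / Compound: single concentration per compound, delivered by pin transfer / Buffer or medium: DMEM plus 5-aza-dC sensitizer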
# Cneo AK release = causes C. neoformans cell lysis; lysis activity, % at 15 µM; 360,000 compounds, 0.2% hits; AID 651654; adenylate kinase release luminescence, 4 h; normalised: neutral wells 0, clomiphene wells 100;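 active means mean lysis activity across replicates of at least 80%, whatever share of replicates individually reach that level; inactive means mean lysis activity below 80%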
#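 Material: C. neoformans cells; Schedule: 4 h static compound exposure, 37 °C, read 1 h post-reagent; Measured by: adenylate kinase release luminescence; Read-out: signal increase indicating cell lysis; Controls: Clomiphene as positive lysis control.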
# C2C12 statin = suppressors of simvastatin-induced myotoxicity in C2C12 myotubes | ATP luminescence, 48 h; scaled: DMSO 0, geranylgeraniol control 100 | rescue of ATP level, % at 7.49 µM | 330,000 compounds, 0.78% hits;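 active means mean ATP rescue above about 67%, or every replicate alone reaching that limit, limit read from the data, passing the limit was not always enough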;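 further: myotubes were challenged with 10 µM simvastatin during compound exposure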
# The depositor's hits bear a star; . = no result given; ! = not active in a repeat.
SMILES,DENV2 CPE,Xi reactivation,Cneo AK release,C2C12 statin
O=[N+]([O-])c1ccc(N/N=C/c2sc(N3CCOCC3)nc2-c2ccccc2)c(S(=O)(=O)Nc2ccccc2Cl)c1,.,0,.,.
C[C@@H]1CN([C@@H](C)CO)C(=O)c2cccc(NC(=O)c3cnccn3)c2O[C@@H]1CN(C)Cc1ccc(C(F)(F)F)cc1,22*,0,-13,-52
CC(C)(C)S(=O)N1Cc2cc(C(=O)NCc3ccc4c(c3)OCO4)nc(-c3cccc(-c4cccc(F)c4)c3)c2[C@@H]1CCO (stereo partly specified),24*,0,.,.
OC[C@H]1[C@@H](c2ccccc2)C2(CN(Cc3nccs3)C2)N1Cc1ccncc1,.,0,.,.
Cc1ccc(-c2nnc(N3CCN(C(=O)CN4CCOCC4)CC3)c3ccccc23)cc1,.,.,0,-7
Cc1cc(C)c(NC(=O)C2CCC(=O)N2)c(C)c1 (stereo unspecified),-1,0,735*,-3
O=C(C[C@H]1CC[C@H]2[C@@H](COC[C@H](O)CN2Cc2cccc(Cl)c2)O1)Nc1nccs1,-4,0,115*,24
O=C(C[C@H]1CC[C@H](NC(=O)C2CCC2)[C@@H](CO)O1)NC1CCC1,40*,0,3,-2
O=C(C[C@H]1CC[C@H]2[C@@H](COC[C@@H](O)CN2C(=O)c2ccncc2)O1)NCc1cccc(F)c1,-2,0,-1,1
C[C@@H]1CN([C@@H](C)CO)C(=O)c2cc(NC(=O)c3ccncc3)ccc2O[C@@H](C)CCCCO[C@H]1CN(C)C(=O)NC1CCCCC1,-5,0,2,.
C[C@@H]1CN([C@@H](C)CO)C(=O)c2cc(NC(=O)Cc3cn(C)c4ccccc34)ccc2O[C@H]1CN(C)C(=O)Nc1ccccc1,35*,0,2,5
NC(=O)CC(NC(=O)Cc1ccc(Cl)cc1)c1ccc(NCc2ccccc2)c([N+](=O)[O-])c1 (stereo unspecified),28*,0,-1,14
C=C1CCN(c2ccc(C(=O)NCc3ccc(C)cc3)cc2[N+](=O)[O-])CC1,4,0,0,120*
COc1ccc(S(=O)(=O)N(C)C[C@@H]2Oc3ccc(NS(=O)(=O)c4ccc(F)cc4)cc3CC(=O)N([C@@H](C)CO)C[C@@H]2C)cc1,1,-1,.,-9
ONC=Nc1cccc2nonc12,.,.,1,146*
CC1CC(C)CN(C(=O)COC(=O)c2nccnc2N)C1 (stereo unspecified),45*,0,3,1
CCC(=O)Nc1ccc2c(c1)C(=O)N(C)C[C@H](OC)[C@@H](C)CN[C@H](C)CO2,12,0,84*,-3
C[C@H](CO)N1C[C@H](C)[C@H](CN(C)S(=O)(=O)c2cccs2)OCCCC[C@H](C)Oc2ccc(NS(=O)(=O)c3ccc(F)cc3)cc2C1=O,31*,0,0,.
CC(C)NC(=O)Nc1ccc2c(c1)C(=O)N([C@@H](C)CO)C[C@@H](C)[C@H](CN(C)Cc1ccc(C(=O)O)cc1)OCCCC[C@H](C)O2,5,0,46,.
Cc1ccc(-n2c(SCC(=O)N3CCOCC3)nc(O)cc2=O)cc1,69*,0,-1,5
COc1ccc(C=NCCCN2CCOCC2)cc1,.,.,1,88*
CC(C)Nc1cc(C(C)(C)C)nc2c(-c3ccccc3)cnn12,46*,0,.,.
CO[C@H]1CN(C)C(=O)c2ccc(NC(=O)C3CC3)cc2OC[C@H](C)N(C)C[C@@H]1C,13,0,1,10
C[C@H]1CN([C@@H](C)CO)C(=O)c2cccc(NC(=O)C3CCOCC3)c2O[C@H]1CN(C)S(=O)(=O)c1ccc(F)cc1,16,0,-3,-10
C[C@@H]1CN([C@H](C)CO)C(=O)c2cc(C#Cc3ccc(F)cc3)cnc2O[C@H]1CN(C)C,-7,0,5,12
SMILES,DENV2 CPE,Xi reactivation,Cneo AK release,C2C12 statin
CS(=O)(=O)Nc1ccc2c(c1)[C@@H]1C[C@@H](CC(=O)NCC(F)(F)F)O[C@H](CO)[C@@H]1O2,10,0,3,0
Cc1ccc(CN2CCC(C(=O)NCCC(C)C)CC2)o1,.,.,-1,109*
CCCNC(=O)N1CC2(CN(C(=O)Cc3cccnc3)C2)c2c([nH]c3cc(OC)ccc23)[C@H]1CO,10,0,.,.
CCOC(=O)N1CCN(C(=O)CN(Cc2ccccc2)S(=O)(=O)c2ccc(OC)c(Cl)c2)CC1,.,.,2,123*
Cn1ccnc1SCC(=O)Nc1ccc2ccccc2c1,.,.,.,-4
CN(C)S(=O)(=O)c1ccc(C(=O)NCCOc2ccc(F)cc2)cc1,-6,.,-2,146*
COC(=O)COc1cc(OCC(=O)OC)c2c(C)c(Cl)c(=O)oc2c1,.,0,.,.
O=C(C[C@H]1C[C@@H]2c3cc(NC(=O)Cc4ccncc4)ccc3O[C@@H]2[C@@H](CO)O1)NCCN1CCCCC1,-4,0,-2,-5
Nc1ccc(C(CC(=O)O)n2cccc2)cc1 (stereo unspecified),-3,1,-5,9
COc1ccc(S(=O)(=O)N(C)C[C@H]2Oc3ccc(NC(=O)CCCCCC(=O)Nc4ccccc4N)cc3C(=O)N([C@H](C)CO)C[C@H]2C)cc1,-1,0,2,.
COc1ccc(COn2c(=O)c(C)[n+]([O-])c3ccccc32)cc1OC,.,.,1,106*
CC(C)C(=O)Nc1ccc2c(c1)C(=O)N(C)[C@@H]1CC[C@H](CC(=O)NCCCN(C)C)O[C@@H]1CO2,-12,0,-10,27
OC[C@@H]1CN(Cc2ccc(Cl)cc2)C[C@H](n2cnc3c(NCc4ccc(F)cc4)ncnc32)O1,-3,0,0,0
Cn1c(=O)n(C)c2cc(N3CCOCC3)c(NC(=O)c3ccc(F)cc3)cc21,42*,0,-4,7
COc1ccc(-c2cn(CC[C@@H]3CC[C@H](NC(=O)Cc4ccccn4)[C@@H](CO)O3)nn2)cc1,22*!,1,0,-1
O=C(N[C@H]1CC[C@H](CCn2cc(-c3ccccn3)nn2)O[C@H]1CO)c1ccc(F)cc1,0,-1,83*,0
C[C@H](CO)N1C[C@H](C)[C@H](CN(C)S(=O)(=O)c2ccc(F)cc2)Oc2ccc(NS(=O)(=O)c3ccc(F)cc3)cc2C1=O,0,0,2,42
CCC(=O)Nc1cccc(-c2cc3ccccc3oc2=O)c1,30*,0,.,.
COCC(=O)N(C)C[C@@H]1Oc2ncc(C#CC3(O)CCCC3)cc2C(=O)N([C@@H](C)CO)C[C@@H]1C,-5,0,1,16
